Assay results taken from ChEMBL document CHEMBL4196014, “Highly convergent synthesis and antiviral activity of (E)-but-2-enyl nucleoside phosphonoamidates” (Eur J Med Chem, 2018).
pEC50: −log10 of the molar value. The source made the active and inactive calls. The calls are words filed in the database; no cut-off is given here.

Experiments:
HEL = test: Cytostatic activity against HEL cells after 3 days by Coulter counting method; format: cell-based; details: human, 72 h
Summary of the method: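 HEL cells were seeded at 5 × 10^3 cells/well and grown for 24 h, then given medium with graded compound concentrations. After 3 days at 37 °C, cells were counted with a Coulter counter.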

Human alphaherpesvirus 1 [1] = test: Antiviral activity against Human simplex virus 1 KOS infected in HEL cells assessed as reduction in viral cytopathic effect; format: functional, organism-based; details: Human alphaherpesvirus 1, KOS
Summary of the method: (§1)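 Confluent cell monolayers were infected with 100 CCID50 of virus (1 CCID50 is the dose infecting 50% of cultures) with test compound at varying concentrations (100, 20, … μM). CPE was scored once it was complete in untreated infected controls.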

[2] = Cytotoxicity against HEL cells assessed as alteration of cell morphology by microscopic method; format: cell-based; details: human
Summary of the method: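 MCC is the lowest compound concentration giving a microscopically visible alteration of cell morphology.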

Human alphaherpesvirus 2 = test: Antiviral activity against Human simplex virus 2 G infected in HEL cells assessed as reduction in viral cytopathic effect; format: functional, organism-based; details: Human alphaherpesvirus 2, strain G; summary of the method: as §1
Human alphaherpesvirus 1 [3] = test: Antiviral activity against thymidine kinase deficient acyclovir-resistant Human simplex virus 1 KOS infected in HEL cells assessed as reduction in viral cytopathic effect; format: functional, organism-based; details: Human alphaherpesvirus 1, KOS; summary of the method: as §1
Vaccinia virus = test: Antiviral activity against Vaccinia virus infected in HEL cells assessed as reduction in viral cytopathic effect; format: functional, organism-based; details: Orthopoxvirus vaccinia; summary of the method: as §1
[4] = system: Respiratory syncytial virus; test: Antiviral activity against Respiratory syncytial virus infected in human HeLa cells assessed as reduction in viral cytopathic effect; format: functional, organism-based; summary of the method: as §1
[5] = system: Vesicular stomatitis virus; test: Antiviral activity against Vesicular stomatitis virus infected in human HeLa cells assessed as reduction in viral cytopathic effect; format: functional, organism-based; summary of the method: as §1
Human alphaherpesvirus 3 [6] = test: Antiviral activity against Varicella zoster virus Oka infected in HEL cells assessed as reduction in viral plaque formation; format: functional, organism-based; details: Human alphaherpesvirus 3, strain Oka vaccine
Summary of the method: (§2)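 Confluent cultures were inoculated with 20 PFU of virus with compound at varying concentrations (100, 20, … μM). Plaques were counted once plaque formation was complete in untreated infected controls.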

[7] = system: Human immunodeficiency virus 1; test: Antiviral activity against Human immunodeficiency virus 1 LAV1 infected in primary human PBM cells after 6 days by reverse transcriptase activity-based assay; format: functional, organism-based
Human betaherpesvirus 5 [8] = test: Antiviral activity against Human cytomegalovirus Davis infected in HEL cells assessed as reduction in viral cytopathic effect; format: functional, organism-based; details: Human betaherpesvirus 5, Davis; summary of the method: as §1
Influenza A virus = test: Antiviral activity against Influenza A virus (H1N1) infected in MDCK cells assessed as reduction in viral cytopathic effect; format: functional, organism-based
Summary of the method: (§3)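 Nearly confluent MDCK cultures were infected with 100 CCID50 of virus with compound at varying concentrations (100, 20, … μM). CPE was scored when complete in untreated infected controls.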

Influenza B virus = test: Antiviral activity against Influenza B virus infected in MDCK cells assessed as reduction in viral cytopathic effect; format: functional, organism-based; summary of the method: as §3
Coxsackievirus B4 [9] = test: Antiviral activity against Coxsackievirus B4 infected in African green monkey Vero cells assessed as reduction in viral cytopathic effect; format: functional, organism-based; summary of the method: as §1
Sindbis virus = test: Antiviral activity against Sindbis virus infected in African green monkey Vero cells assessed as reduction in viral cytopathic effect; format: functional, organism-based; summary of the method: as §1
Influenza A virus H3N2 = test: Antiviral activity against Influenza A virus H3N2 infected in MDCK cells assessed as reduction in viral cytopathic effect; format: functional, organism-based; summary of the method: as §3
[10] = system: Mammalian orthoreovirus 1; test: Antiviral activity against Reovirus-1 infected in African green monkey Vero cells assessed as reduction in viral cytopathic effect; format: functional, organism-based; summary of the method: as §1
Human betaherpesvirus 5 [11] = test: Antiviral activity against Human cytomegalovirus AD169 infected in HEL cells assessed as reduction in viral cytopathic effect; format: functional, organism-based; details: Human betaherpesvirus 5, AD169, HEL; summary of the method: as §1
Human alphaherpesvirus 3 [12] = test: Antiviral activity against thymidine kinase deficient Varicella zoster virus 07/1 infected in HEL cells assessed as reduction in viral plaque formation; format: functional, organism-based; details: Human alphaherpesvirus 3, 07/1, HEL; summary of the method: as §2
Human respirovirus 3 = test: Antiviral activity against Human parainfluenza virus 3 infected in African green monkey Vero cells assessed as reduction in viral cytopathic effect; format: functional, organism-based; summary of the method: as §1
Coxsackievirus B4 [13] = test: Antiviral activity against Human coxsackievirus B4 infected in human HeLa cells assessed as reduction in viral cytopathic effect; format: functional, organism-based; summary of the method: as §1
Human coronavirus 229E = test: Antiviral activity against Human coronavirus 229E infected in HEL cells assessed as reduction in viral cytopathic effect; format: functional, organism-based; summary of the method: as §1
[14] = Selectivity index, ratio of CC50 for HEL cells to EC50 for thymidine kinase deficient Varicella zoster virus 07/1 infected in HEL cells; format: toxicity, cell-based; details: human, read-out: Ratio CC50/EC50
Summary of the method: (§4)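 SI is CC50 divided by EC50. CC50 comes from the 3-day HEL Coulter-counter growth assay. EC50 comes from the VZV plaque-reduction assay (20 PFU inoculum).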

[15] = Selectivity index, ratio of CC50 for HEL cells to EC50 for Varicella zoster virus Oka infected in HEL cells; format: toxicity, cell-based; details: human, read-out: Ratio CC50/EC50; summary of the method: as §4

| SMILES | CC50 (HEL) [µM] | pEC50 (Human alphaherpesvirus 1 [1]) | MCC [2] [µM] | pEC50 (Human alphaherpesvirus 2) | pEC50 (Human alphaherpesvirus 1 [3]) | pEC50 (Vaccinia virus) | Activity [4] | Activity [5] | pEC50 (Human alphaherpesvirus 3 [6]) | Activity [7] | pEC50 (Human betaherpesvirus 5 [8]) | Activity (Influenza A virus) | Activity (Influenza B virus) | Activity (Coxsackievirus B4 [9]) | Activity (Sindbis virus) | Activity (Influenza A virus H3N2) | Activity [10] | pEC50 (Human betaherpesvirus 5 [11]) | pEC50 (Human alphaherpesvirus 3 [12]) | Activity (Human respirovirus 3) | also measured |
| --- | --- | --- | --- | --- | --- | --- | --- | --- | --- | --- | --- | --- | --- | --- | --- | --- | --- | --- | --- | --- | --- |
| Nc1nc2c(ncn2COCCO)c(=O)[nH]1 [ACYCLOVIR] | > 440 | 5.92 | > 440 | 6.15 | 4.03 | < 3.60 |  |  |  |  |  |  |  |  |  |  |  |  |  |  |  |
| CCCCCCCCCCCCCCCOCCCOP(=O)(O)C/C=C/Cn1cc(C)c(=O)[nH]c1=O | 76 | < 4.43 | 184 | < 4.43 | < 4.43 | < 4.43 | inactive | inactive | 4.71 | inactive | 4.87 | inactive | inactive | inactive | inactive | inactive | inactive | < 4.41 | 4.69 | inactive | Activity (Coxsackievirus B4 [13]): inactive |
| C[C@H](NP(=O)(C/C=C/Cn1cc(F)c(=O)[nH]c1=O)Oc1ccccc1)C(=O)OCc1ccccc1 (some centres not stated) |  | < 4.00 | ≥ 100 | < 4.00 | 4.10 | < 4.00 | inactive | inactive | < 4.00 | inactive | < 4.70 | inactive | inactive | inactive | inactive | inactive | inactive | < 4.70 | < 4.00 | inactive | pEC50 (Human coronavirus 229E): 4.35; Activity (Coxsackievirus B4 [13]): inactive |
| Nc1ccn(C[C@@H](CO)OCP(=O)(O)O)c(=O)n1 [CIDOFOVIR] | > 300 | 5.19 | > 300 | 5.39 | 5.34 | 4.67 |  |  |  |  |  |  |  |  |  |  |  |  |  |  |  |
| Cc1cn(C/C=C/CP(=O)(OCOC(=O)C(C)(C)C)OCOC(=O)C(C)(C)C)c(=O)[nH]c1=O | 36.4 |  | ≥ 100 | 5.19 |  | 4.51 | inactive | inactive | 5.72 | inactive | < 4.39 | inactive | inactive | inactive | inactive | inactive | inactive | < 4.39 | 6.37 | inactive | selectivity ratio [14]: 85; selectivity ratio [15]: 19; Activity (Coxsackievirus B4 [13]): inactive |
| CCCCCCCCCCCCCCCOCCCOP(=O)(C/C=C/Cn1cc(C)c(=O)[nH]c1=O)OCOC(=O)OC(C)C (configuration not stated) | 14.7 | < 3.82 | 30 | < 3.82 | < 3.82 |  | inactive | inactive | < 5.22 | inactive | < 5.22 | inactive | inactive | inactive | inactive | inactive | inactive | < 5.22 | < 5.22 | inactive | Activity (Coxsackievirus B4 [13]): inactive |
| Cc1cn(C/C=C/CP(=O)(OCOC(=O)C(C)C)OCOC(=O)C(C)C)c(=O)[nH]c1=O | 36 | 5.38 | > 200 | 5.21 | 5.55 | < 3.70 | inactive | inactive | 5.90 | inactive | 4.08 | inactive | inactive | inactive | inactive | inactive | inactive | 3.99 | 6.35 | inactive | selectivity ratio [14]: 80; selectivity ratio [15]: 29; Activity (Coxsackievirus B4 [13]): inactive |
| Nc1nc(O)c2ncn(COC(CO)CO)c2n1 [GANCICLOVIR] | > 350 |  | ≥ 350 |  |  |  |  |  |  |  | 5.39 |  |  |  |  |  |  | 5.25 |  |  |  |
| O=c1[nH]c(=O)n([C@H]2C[C@H](O)[C@@H](CO)O2)cc1/C=C/Br [BRIVUDINE] | > 300 | 7.09 | > 300 | 3.77 | 3.38 | 4.97 |  |  |  |  |  |  |  |  |  |  |  |  | ≤ 4.03 |  | selectivity ratio [14]: > 3; selectivity ratio [15]: > 21400 |
| C[C@H](NP(=O)(C/C=C/Cn1cc(Cl)c(=O)[nH]c1=O)Oc1ccccc1)C(=O)OCc1ccccc1 (some centres not stated) |  | 4.37 | ≥ 100 | 4.40 | 4.62 | < 4.00 | inactive | inactive | 4.35 | inactive | < 4.70 | inactive | inactive | inactive | inactive | inactive | inactive | < 4.70 | 4.70 | inactive | pEC50 (Human coronavirus 229E): 5.05; Activity (Coxsackievirus B4 [13]): inactive |
